pKi: −log10 of the molar value.
What was measured:
[1] = Oral bioavailability in dog (dose 10 mg/kg); assay type: ADME, organism-based, Canis lupus familiaris; settings: in vivo
Procedure, shortened: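 Dogs, n = 3 per group, given 10 mg/kg in a propylene glycol/polyethylene glycol 400/water formulation, dosed orally and intravenously. F% = AUC po/AUC iv, with AUC from time zero to infinity of the plasma concentration-time curve, normalized for dose.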

[2] = system: MT2; test: Antiviral potency evaluated by measuring accumulation of viral RNA transcripts 3 days after infection of MT-2 cells with HIV-1 RF; assay type: functional; settings: Homo sapiens, MT2, 72 h
[3] = target: Human immunodeficiency virus type 1 protease (Human immunodeficiency virus 1, UniProt Q72874); test: Inhibitory activity against HIV protease
Procedure, shortened: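 Ki for HIV protease, measured by cleavage of a fluorescent substrate with HPLC analysis, following the earlier method.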

[4] = Peak plasma concentration was measured in dogs; assay type: ADME, organism-based, Canis lupus familiaris; settings: dog
[5] = target: Human immunodeficiency virus type 1 protease (Human immunodeficiency virus 1) (UniProt Q72874); test: Antiviral activity against mutant virus HIV-1 mutant (84V) strain; assay type: functional
Procedure, shortened: (§1)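 I84V single and I84V/V82F double mutant HIV-1, both from in vitro selection under a cyclic urea inhibitor. IC90 measured by yield reduction assay.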

[6] = target: Human immunodeficiency virus type 1 protease (Human immunodeficiency virus 1) (UniProt Q72874); test: Antiviral activity against mutant virus HIV-1 mutant (84V/82F) strain; assay type: functional; procedure, shortened: as §1
[7] = target: Human immunodeficiency virus type 1 protease (Human immunodeficiency virus 1) (UniProt Q72874); test: Antiviral activity against indinavir virus (HIV-1 mutated at 10R/63P/71V/82T/84V and resistant to indinavir)
[8] = target: Human immunodeficiency virus type 1 protease (Human immunodeficiency virus 1) (UniProt Q72874); test: Antiviral activity against ritonavir virus (HIV-1 mutated at 46I/63P/71V/82F/84V and resistant to ritonavir); assay type: functional
Procedure, shortened: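 Mutant HIV-1 viruses carrying protease substitutions seen in ritonavir- or indinavir-treated patient isolates; the ritonavir virus carries 46I/63P/71V/82F/84V. IC90 read from a viral p24 readout, following the earlier method.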

CC(=O)c1cccc(CN2C(=O)N(Cc3ccc4[nH]ncc4c3)[C@H](Cc3ccccc3)[C@H](O)[C@@H](O)[C@H]2Cc2ccccc2)c1
bioavailability [1]: 25% | IC90 [2]: 15 nM | pKi [3]: 10.44 | Cmax [4]: 1.3 µM

Nc1cccc(CN2C(=O)N(Cc3ccc4[nH]ncc4c3)[C@H](Cc3ccccc3)[C@H](O)[C@@H](O)[C@H]2Cc2ccccc2)c1
IC90 mutant/IC90 WT [5]: 6.8 | IC90 mutant/IC90 WT [6]: 200 | bioavailability [1]: 93% | IC90 [2]: 11 nM | IC90 mutant/IC90 WT [7]: 20 | IC90 mutant/IC90 WT [8]: 75 | pKi [3]: 10.52 | Cmax [4]: 7.2 µM

Nc1ccc(CN2C(=O)N(Cc3ccc4[nH]ncc4c3)[C@H](Cc3ccccc3)[C@H](O)[C@@H](O)[C@H]2Cc2ccccc2)cc1
IC90 mutant/IC90 WT [5]: 31 | IC90 mutant/IC90 WT [6]: 240 | bioavailability [1]: 100% | IC90 [2]: 11 nM | IC90 mutant/IC90 WT [8]: 170 | pKi [3]: 10.52 | Cmax [4]: 10.6 µM

O=C(Nc1nccs1)c1cccc(CN2C(=O)N(Cc3ccc4[nH]ncc4c3)[C@H](Cc3ccccc3)[C@H](O)[C@@H](O)[C@H]2Cc2ccccc2)c1
IC90 mutant/IC90 WT [5]: 2 | IC90 mutant/IC90 WT [6]: 22 | IC90 [2]: 8 nM | IC90 mutant/IC90 WT [7]: 7.3 | IC90 mutant/IC90 WT [8]: 9 | pKi [3]: 10.80

O=C1N(Cc2ccc(CO)cc2)[C@H](Cc2ccccc2)[C@H](O)[C@@H](O)[C@@H](Cc2ccccc2)N1Cc1ccc(CO)cc1 [DMP-323]
IC90 mutant/IC90 WT [5]: 28 | IC90 mutant/IC90 WT [6]: 97 | IC90 [2]: 57 nM | IC90 mutant/IC90 WT [7]: 18 | IC90 mutant/IC90 WT [8]: 93

Nc1cccc(CN2C(=O)N(Cc3cccc(N)c3)[C@H](Cc3ccccc3)[C@H](O)[C@@H](O)[C@H]2Cc2ccccc2)c1 [MOZENAVIR]
IC90 mutant/IC90 WT [5]: 10 | IC90 mutant/IC90 WT [6]: 100 | IC90 [2]: 130 nM | IC90 mutant/IC90 WT [7]: 27 | IC90 mutant/IC90 WT [8]: 49

CNc1cc(CN2C(=O)N(Cc3ccc4[nH]ncc4c3)[C@H](Cc3ccccc3)[C@H](O)[C@@H](O)[C@H]2Cc2ccccc2)ccc1F
bioavailability [1]: 14% | IC90 [2]: 7 nM | pKi [3]: 10.57 | Cmax [4]: 0.67 µM

CNc1cccc(CN2C(=O)N(Cc3ccc4[nH]ncc4c3)[C@H](Cc3ccccc3)[C@H](O)[C@@H](O)[C@H]2Cc2ccccc2)c1
bioavailability [1]: 92% | IC90 [2]: 8 nM | pKi [3]: 10.41 | Cmax [4]: 8 µM

From ChEMBL document CHEMBL1131003, “Nonsymmetric P2/P2' cyclic urea HIV protease inhibitors. Structure-activity relationship, bioavailability, and resistance profile of monoindazole-substituted P2 analogues” (J Med Chem, 1998)
